Results reported in ChEMBL document CHEMBL1156381, “Cacofurans A and B, new furanoditerpenes from a marine sponge” (J Nat Prod, 2001).
Converted amounts (≈) assume the structure as drawn. The source made the active and inactive calls. No cut-off for these calls is given here.

Key:
[1] = test system: Escherichia coli; experiment: Antibacterial activity against Escherichia coli; type: functional, organism-based
[2] = test system: Staphylococcus aureus; experiment: Antibacterial activity against methicillin-resistant Staphylococcus aureus; type: functional, organism-based
[3] = test system: K562; experiment: Cytotoxicity against human K562 cells; type: functional, cell-based
[4] = Toxicity in sea urchin egg assessed as inhibition of development of fertilized egg by light microscopy; design: species or system Tripneustes gratilla
How it was run: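 Eggs and sperm were collected from mature Tripneustes gratilla specimens for the fertilized-egg development assay.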

[5] = Cytotoxicity against rat NBT2 cells assessed as cell survival at 10 ug/mL after 16 hrs by phase contrast microscope; type: functional; settings: NBT2, 16 h, read-out: Activity
How it was run: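 Rat bladder epithelial carcinoma NBT-II cells were exposed to 10 μg/mL test agent. Phase contrast images of control and treated cells were recorded after 16 h on an image-based high content imaging workstation.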

[6] = test system: Bacillus cereus; experiment: Antibacterial activity against Bacillus cereus; type: functional, organism-based
[7] = test system: P388; experiment: Cytotoxicity against mouse P388 cells; type: functional, cell-based
[8] = test system: NBT2; experiment: Disruption of actin cytoskeleton in rat NBT2 cells at 10 ug/mL after 16 hrs by TMR-phalloidin imaging analysis; type: functional, cell-based
How it was run: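 NBT-II rat bladder epithelial carcinoma cells were treated at 10 μg/mL. Cells were then permeabilized and stained with TMR-phalloidin to image the actin cytoskeleton, with control cells for comparison.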

Structure (SMILES)	Activity [1]	Activity [2]	IC50 [3]	IC50 [4]	viability at 10 µg/mL [5]	Activity [6]	IC50 [7]	Activity [8]
CC(=O)O[C@@H](Cc1ccoc1)[C@@H]1[C@@]23CCCC(C)(C)[C@@H]2CC[C@]1(C)OC3 [CACOFURAN A]	inactive	inactive	> 1 µg/mL	0.5 µg/mL (≈ 1.39 µM)	50%	inactive	> 1 µg/mL	Active
CC1(C)CCC[C@@]23CO[C@@](C)(CC[C@@H]12)[C@@H]3[C@@H](O)Cc1ccoc1 [CACOFURAN B]	inactive	inactive	> 1 µg/mL	5 µg/mL (≈ 15.7 µM)	50%	inactive	> 1 µg/mL	Active
